The source made the active and inactive calls. The rule behind the calls is not given here.
How the values were obtained:
[1] = molecular target: Opioid receptors; delta & kappa (Homo sapiens) (UniProt P41145+P41143); experiment: Selective inhibitory activity was determined against kappa & delta opioid receptor in chinese Hamster Ovary (CHO) cell membranes
[2] = molecular target: Opioid receptors; mu & kappa (Homo sapiens) (UniProt P41145+P35372); experiment: Selective inhibitory activity was determined against kappa & mu opioid receptor in chinese Hamster Ovary (CHO) cell membranes
Sequence of Opioid receptors; mu & kappa (Homo sapiens) (P35372 whole entry, looked up): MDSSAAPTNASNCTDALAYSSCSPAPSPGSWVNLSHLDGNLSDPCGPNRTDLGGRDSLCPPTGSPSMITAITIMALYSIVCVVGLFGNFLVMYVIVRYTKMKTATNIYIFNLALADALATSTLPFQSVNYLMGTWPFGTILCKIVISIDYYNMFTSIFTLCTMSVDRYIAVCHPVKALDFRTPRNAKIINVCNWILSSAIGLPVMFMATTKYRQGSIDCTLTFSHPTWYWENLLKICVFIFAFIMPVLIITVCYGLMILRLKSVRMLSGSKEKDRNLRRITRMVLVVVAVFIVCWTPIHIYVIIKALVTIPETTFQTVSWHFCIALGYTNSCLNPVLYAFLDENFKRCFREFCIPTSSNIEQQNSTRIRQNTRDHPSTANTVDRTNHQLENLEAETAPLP
Sequence of Opioid receptors; mu & kappa (Homo sapiens) (P41145 whole entry, looked up): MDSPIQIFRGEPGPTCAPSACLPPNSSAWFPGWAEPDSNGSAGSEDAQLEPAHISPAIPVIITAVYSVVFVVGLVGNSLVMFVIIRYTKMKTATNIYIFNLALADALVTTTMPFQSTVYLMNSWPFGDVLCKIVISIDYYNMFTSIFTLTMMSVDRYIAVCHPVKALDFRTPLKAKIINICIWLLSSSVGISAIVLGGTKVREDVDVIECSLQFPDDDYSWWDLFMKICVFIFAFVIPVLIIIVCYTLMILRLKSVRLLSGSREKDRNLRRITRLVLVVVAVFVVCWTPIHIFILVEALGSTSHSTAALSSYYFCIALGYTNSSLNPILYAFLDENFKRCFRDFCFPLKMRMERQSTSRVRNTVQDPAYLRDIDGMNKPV

Mu-type opioid receptor [3] = molecular target: T1, Mu-type opioid receptor (Homo sapiens, UniProt P35372); experiment: Inhibitory activity against Opioid receptor mu 1 in chinese Hamster Ovary (CHO) cells membranes was determined using [3H]-DAMGO radioligand; format: cell-based
T1 sequence (P35372 whole entry): as the sequence (P35372 whole entry, looked up) above

[4] = molecular target: Delta-type opioid receptor (Homo sapiens, UniProt P41143); experiment: Inhibitory activity against Opioid receptor delta 1 in chinese Hamster Ovary (CHO) cell membranes was determined using [3H]naltrindole radioligand
Sequence of Delta-type opioid receptor (P41143 whole entry): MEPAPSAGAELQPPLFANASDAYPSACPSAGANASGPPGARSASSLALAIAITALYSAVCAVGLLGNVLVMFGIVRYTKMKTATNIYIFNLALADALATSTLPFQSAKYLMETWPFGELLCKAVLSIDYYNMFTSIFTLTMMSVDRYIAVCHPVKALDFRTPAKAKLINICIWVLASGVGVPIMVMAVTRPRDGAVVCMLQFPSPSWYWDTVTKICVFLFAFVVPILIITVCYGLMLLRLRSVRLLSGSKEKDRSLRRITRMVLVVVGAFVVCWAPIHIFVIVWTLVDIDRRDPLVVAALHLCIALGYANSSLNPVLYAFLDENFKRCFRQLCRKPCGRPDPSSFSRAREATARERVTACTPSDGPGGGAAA

[5] = molecular target: T2, Kappa-type opioid receptor (Homo sapiens, UniProt P41145); experiment: Inhibitory activity against Opioid receptor kappa 1 in chinese Hamster Ovary (CHO) cell membranes was determined using [3H]U-69593 radioligand
T2 sequence (P41145 whole entry): as the sequence (P41145 whole entry, looked up) above

Mu-type opioid receptor [6] = molecular target: T1, Mu-type opioid receptor
[7] = molecular target: T2, Kappa-type opioid receptor; experiment: Percent maximal stimulation in [35S]-GTP-gamma S binding assay mediated by the Opioid receptor kappa 1 in chinese Hamster Ovary (CHO)membranes; format: functional
[8] = molecular target: T2, Kappa-type opioid receptor; experiment: Maximal percent inhibitory activity in stimulating [35S]-GTP-gamma S binding mediated by the Opioid receptor kappa 1 in chinese Hamster Ovary (CHO) cell membranes; No Effect; format: functional
In short: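 Antagonist mode: human κ-CHO membranes (15 μg protein) with 100 nM U50,488 plus varying compound concentrations, 3 μM GDP, […] [35S]GTPγS, 60 min at 30 °C, pH 7.4 buffer with Mg2+/NaCl/EGTA; filtration, counting.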

Mu-type opioid receptor [9] = molecular target: T1, Mu-type opioid receptor; experiment: Maximal percent inhibitory activity was determined in stimulating [35S]-GTP-gamma S binding mediated by the Opioid receptor mu 1 in chinese Hamster Ovary (CHO) cell membranes
In short: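 Antagonist mode: human μ-CHO membranes (7.5 μg protein) with 200 nM DAMGO plus varying compound concentrations, 3 μM GDP, […] [35S]GTPγS, 60 min at 30 °C, pH 7.4 buffer with Mg2+/NaCl/EGTA; filtration, counting.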

Mu-type opioid receptor [10] = molecular target: T1, Mu-type opioid receptor; experiment: Percent maximal stimulation in [35S]-GTP-gamma S binding assay mediated by the Opioid receptor mu 1 in chinese Hamster Ovary (CHO)membranes
[11] = molecular target: T2, Kappa-type opioid receptor; experiment: Inhibitory activity in stimulating [35S]-GTP-gamma S binding mediated by the Opioid receptor kappa 1 in chinese Hamster Ovary (CHO) cell membranes was determined; format: functional
Mu-type opioid receptor [12] = molecular target: T1, Mu-type opioid receptor; experiment: Inhibitory activity was determined in stimulating [35S]-GTP-gamma S binding mediated by the Opioid receptor mu 1 in chinese Hamster Ovary (CHO)membranes
[13] = molecular target: T2, Kappa-type opioid receptor; experiment: Inhibitory activity in stimulating [35S]-GTP-gamma S binding mediated by the Opioid receptor kappa 1 in chinese Hamster Ovary (CHO) cell membranes; format: functional
In short: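 Antagonist mode: membranes of CHO cells stably expressing human κ receptor (15 µg protein/tube) incubated with varying compound concentrations plus 100 nM U50,488, 60 min at 30 °C, in Tris/MgCl2/NaCl/EGTA buffer pH 7.4 with 3 µM GDP and [35S]GTPγS. Filtration, scintillation counting. Nonspecific binding with 10 µM GTPγS.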

Sequence of Opioid receptors; delta & kappa (Homo sapiens) (P41143 whole entry, looked up): as the sequence (P41143 whole entry) above
Sequence of Opioid receptors; delta & kappa (Homo sapiens) (P41145 whole entry, looked up): as the sequence (P41145 whole entry, looked up) above

SMILES | Selectivity [1] | Selectivity [2] | Ki (Mu-type opioid receptor [3]) [nM] | Ki [4] [nM] | Ki [5] [nM] | EC50 (Mu-type opioid receptor [6]) [nM] | Emax [7] [%] | NE [8] | Imax (Mu-type opioid receptor [9]) [%] | Emax (Mu-type opioid receptor [10]) [%] | EC50 [11] [nM] | IC50 (Mu-type opioid receptor [12]) [nM] | IC50 [13] [nM] | NT [8]
Oc1ccc2c(c1)[C@@]13CCCC[C@H]1[C@@H](C2)N(CCCN1CC[C@]24CCCC[C@H]2[C@H]1Cc1ccc(O)cc14)CC3 | 25 | 2 | 48 | 600 | 24 | – | – | – | – | – | – | – | – | –
O=C(CCCCCCCC(=O)Oc1ccc2c(c1)[C@@]13CCCC[C@H]1[C@@H](C2)N(CC1CCC1)CC3)Oc1ccc2c(c1)[C@@]13CCCC[C@H]1[C@@H](C2)N(CC1CCC1)CC3 | 35 | 2 | 0.97 | 21 | 0.59 | 11 | 80 | inactive | 54 | 57 | 15 | 360 | – | –
O=C(Oc1ccc2c(c1)[C@@]13CCCC[C@H]1[C@@H](C2)N(CC1CCC1)CC3)c1ccc(C(=O)Oc2ccc3c(c2)[C@@]24CCCC[C@H]2[C@@H](C3)N(CC2CCC2)CC4)cc1 | 100 | 1 | 4.7 | 400 | 4.2 | – | – | – | – | – | – | – | – | –
O=C(Oc1ccc2c(c1)[C@@]13CCCC[C@H]1[C@@H](C2)N(CC1CCC1)CC3)[C@H]1C[C@H]1C(=O)Oc1ccc2c(c1)[C@@]13CCCC[C@H]1[C@@H](C2)N(CC1CCC1)CC3 | 90 | 2 | 0.28 | 16 | 0.17 | – | – | – | – | – | – | – | – | –
c1cc2c(cc1OCCCCCCCCCCOc1ccc3c(c1)[C@@]14CCCC[C@H]1[C@@H](C3)N(CC1CCC1)CC4)[C@@]13CCCC[C@H]1[C@@H](C2)N(CC1CCC1)CC3 | 20 | 0.5 | 66 | 2500 | 120 | – | – | – | – | – | – | – | – | –
O=C(CCCCCCC(=O)Oc1ccc2c(c1)[C@@]13CCCC[C@H]1[C@@H](C2)N(CC1CCC1)CC3)Oc1ccc2c(c1)[C@@]13CCCC[C@H]1[C@@H](C2)N(CC1CCC1)CC3 | 37 | 1 | 0.89 | 24 | 0.65 | 10 | 80 | inactive | 100 | 60 | 11 | 90 | – | –
Oc1ccc2c(c1)[C@@]13CCCC[C@H]1[C@@H](C2)N(CC1CC1)CC3 | – | – | – | – | – | – | – | – | 50 | – | – | – | – | –
O=C(CCCC(=O)Oc1ccc2c(c1)[C@@]13CCCC[C@H]1[C@@H](C2)N(CC1CCC1)CC3)Oc1ccc2c(c1)[C@@]13CCCC[C@H]1[C@@H](C2)N(CC1CCC1)CC3 | 70 | 3 | 3.3 | 80 | 1.2 | – | – | – | – | – | – | – | – | –
CN1CC[C@]23CCCC[C@H]2[C@H]1Cc1ccc(O)cc13 [LEVORPHANOL] | – | – | – | – | 2.3 | – | – | – | – | – | – | – | – | –
Oc1ccc2c(c1)[C@@]13CCCC[C@H]1[C@@H](C2)N(CC1CCC1)CC3 [BUTORPHAN] | – | – | – | – | 0.079 | – | – | – | – | – | 1.3 | – | – | –
O=C(CCCCCCCCC(=O)Oc1ccc2c(c1)[C@@]13CCCC[C@H]1[C@@H](C2)N(CC1CC1)CC3)Oc1ccc2c(c1)[C@@]13CCCC[C@H]1[C@@H](C2)N(CC1CC1)CC3 | 80 | 2 | 0.93 | 32 | 0.41 | – | 90 | – | 100 | 30 | 4.9 | 90 | – | –
Oc1ccc2c(c1)[C@@]13CCCC[C@H]1[C@@H](C2)N(CCCCCCN1CC[C@]24CCCC[C@H]2[C@H]1Cc1ccc(O)cc14)CC3 | 7 | 1 | 52 | 370 | 50 | – | – | – | – | – | – | – | – | –
O=C(CCCCCCCCCCC(=O)Oc1ccc2c(c1)[C@@]13CCCC[C@H]1[C@@H](C2)N(CC1CCC1)CC3)Oc1ccc2c(c1)[C@@]13CCCC[C@H]1[C@@H](C2)N(CC1CCC1)CC3 | 75 | 2 | 1.8 | 82 | 1.1 | – | 90 | inactive | 60 | 14 | 8.1 | 100 | – | –
O=C(/C=C/C(=O)Oc1ccc2c(c1)[C@@]13CCCC[C@H]1[C@@H](C2)N(CC1CCC1)CC3)Oc1ccc2c(c1)[C@@]13CCCC[C@H]1[C@@H](C2)N(CC1CCC1)CC3 | 120 | 3 | 0.2 | 9.4 | 0.078 | 2.9 | 90 | – | 100 | 50 | 2.3 | 610 | 2400 | –
c1cc2c(cc1OCCCCOc1ccc3c(c1)[C@@]14CCCC[C@H]1[C@@H](C3)N(CC1CCC1)CC4)[C@@]13CCCC[C@H]1[C@@H](C2)N(CC1CCC1)CC3 | 40 | 2 | 29 | 730 | 18 | – | – | – | – | – | – | – | – | –
O=C(CCC(=O)Oc1ccc2c(c1)[C@@]13CCCC[C@H]1[C@@H](C2)N(CC1CC1)CC3)Oc1ccc2c(c1)[C@@]13CCCC[C@H]1[C@@H](C2)N(CC1CC1)CC3 | 40 | 1 | 0.14 | 3.8 | 0.1 | – | 70 | – | 60 | 10 | 3.3 | 1.8 | – | –
O=C(CCCCCCCCC(=O)Oc1ccc2c(c1)[C@@]13CCCC[C@H]1[C@@H](C2)N(CC1CCC1)CC3)Oc1ccc2c(c1)[C@@]13CCCC[C@H]1[C@@H](C2)N(CC1CCC1)CC3 | 90 | 2 | 0.09 | 4.2 | 0.049 | 1.3 | 60 | inactive | 60 | 50 | 0.85 | 16 | – | –
O=C(Oc1ccc2c(c1)[C@@]13CCCC[C@H]1[C@@H](C2)N(CC1CCC1)CC3)c1cccc(C(=O)Oc2ccc3c(c2)[C@@]24CCCC[C@H]2[C@@H](C3)N(CC2CCC2)CC4)c1 | 270 | 1 | 3.3 | 920 | 3.4 | – | – | – | – | – | – | – | – | –
O=C(CCC(=O)Oc1ccc2c(c1)[C@@]13CCCC[C@H]1[C@@H](C2)N(CC1CCC1)CC3)Oc1ccc2c(c1)[C@@]13CCCC[C@H]1[C@@H](C2)N(CC1CCC1)CC3 | 120 | 2 | 0.16 | 9.4 | 0.076 | 7.4 | 70 | inactive | 50 | 50 | 4.5 | 170 | – | –
COC(=O)CCCCCCCCC(=O)Oc1ccc2c(c1)[C@@]13CCCC[C@H]1[C@@H](C2)N(CC1CCC1)CC3 | 630 | 3 | 0.23 | 44 | 0.07 | 8 | 90 | – | 50 | 60 | 5.7 | 130 | – | inactive

— ChEMBL document CHEMBL1145905, “Design and synthesis of novel dimeric morphinan ligands for kappa and micro opioid receptors” (J Med Chem, 2003)
